Hits are enriched below; roughly 3.1% of the tested compounds scored in any of these assays.
PGC1a acetyl inh: lowers PGC1a acetylation signal in U2OS cells; AlphaScreen anti-acetyl-lysine; with virally co-expressed GCN5 acetyltransferase; inhibition, % at 15.6 µM; hit rate 0.17% among 350,000;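 active = every replicate shows inhibition of at least 40%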
EWS-Fli block: EWS/Fli transcriptional activity inhibition | A673 NR0B1-luciferase reporter, viability-normalised | inhibition, % at 12.6 µM | hit rate 0.67% among 350,000 | AID 651661;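 active = mean inhibition of at least 50% after viability correction, with every replicate also passing that limit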;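 note: firefly luciferase signal divided by Alamar Blue viability fluorescence both relative to DMSO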
FN deposit inh: fibronectin deposition inhibition; inhibition, % at 12.6 µM; AH1F fibroblasts, Alexa488-fibronectin deposition fluorescence, overnight; hit rate 0.086% among 350,000;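 active = mean inhibition across replicates of 30% or more, regardless of how many single replicates reach that level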
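Material – AH1F fibroblast monolayer, labelled fibronectin deposition · Reagent – labelled fibronectin 24 nM · Timing – 1 h adhesion, overnight exposure · Measured by – fluorescence at 485 nm excitation, 525 nm emission · Read-out – inhibition of fibronectin deposition signal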
FGF22 binding: FGF22 (human) thermal shift binding. recombinant FGF22 thermal shift, SYPRO orange fluorescence; percent of sucrose octasulfate shift, DMSO zero. hit rate 1.5% among 340,000. activity (Tm shift, normalised), % at 9.99 µM;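 active = mean Tm shift, scaled 0 neutral to 100 positive control, at about 1.3% or above, every replicate too, limit read from the data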
Target sequence (Q9HCT0 whole entry, looked up): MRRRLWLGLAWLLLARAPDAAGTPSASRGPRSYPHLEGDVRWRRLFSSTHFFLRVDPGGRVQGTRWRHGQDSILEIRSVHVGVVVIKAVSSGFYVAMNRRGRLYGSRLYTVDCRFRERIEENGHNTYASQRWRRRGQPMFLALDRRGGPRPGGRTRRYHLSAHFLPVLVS
PAX8 inh HTS: PAX8 transcriptional activity inhibition | RMG-I TPO-luciferase reporter, SteadyGlo, 24 h | inhibition, % at 12.6 µM | hit rate 1.2% among 360,000 | AID 652154;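 active = mean replicate inhibition at least 60% with every replicate also reaching 60%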;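 note: luciferase light reporting Pax8 driven TPO promoter activity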
Env fusion inh: blocks HIV Env-driven cell-cell fusion | HeLa-JRFL Env/CEM21 cell fusion, luciferase | inhibition, % at 12.3 µM | hit rate 1.1% among 360,000 | AID 651610;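 active = mean replicate inhibition score of at least 50 and every replicate individually at or above 50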
Large screens that a line does not name were inactive.

COc1ccc(C(=O)CSC2=C(C#N)C3(CCCCC3)C(C#N)=C(N)N2)cc1	Env fusion inh 76 (no result: EWS-Fli block, FGF22 binding, PAX8 inh HTS)
O=C(N/N=C/c1cc2c3c(c1O)CCCN3CCC2)c1ccccc1O	PAX8 inh HTS 62 (no result: PGC1a acetyl inh, FN deposit inh)
C[C@@H]1CN([C@@H](C)CO)S(=O)(=O)c2ccc(-c3ccccc3F)cc2O[C@H]1CN(C)Cc1ccncc1	none (no result: PAX8 inh HTS)
O=C(Cc1ccccc1)Nc1ccccc1C(=O)N1CCCCC1	none
O=C(NCC1CCCO1)C(c1ccc(F)cc1)N(Cc1ccc2c(c1)OCO2)C(=O)c1ccc(CN2CCOCC2)o1 (centres undefined)	FGF22 binding 43
Cc1cccc(NC(=O)CSCC(=O)Nc2cc(Cl)ccc2N2CCOCC2)c1	Env fusion inh 71.8 (no result: PGC1a acetyl inh, FN deposit inh)
CN(C)c1ccc(C(=O)OCc2ccccc2)cc1	none (no result: EWS-Fli block, FGF22 binding, PAX8 inh HTS)
O=C(COC(=O)Cc1ccc(Br)cc1)NC1CCCC1	FGF22 binding 43.2
COc1ccc(-c2csc(NC(=O)c3ccc(OCC(=O)N4CCOCC4)c(OC)c3)n2)cc1OC	FGF22 binding 44 (no result: PGC1a acetyl inh)
Cc1ccc(S(=O)(=O)N(C)C[C@H]2Oc3ccc(NC(=O)Nc4ccccc4)cc3C(=O)N([C@H](C)CO)C[C@H]2C)cc1	none (no result: FN deposit inh, Env fusion inh)
Cc1cccc(Cn2cnc3c(nnn3Cc3ccc(Cl)cc3)c2=O)c1	Env fusion inh 60 (no result: EWS-Fli block, FGF22 binding, PAX8 inh HTS)
O=C(C[C@H]1C=C[C@H](NC(=O)Nc2ccccc2F)[C@@H](CO)O1)NCc1ccc(-c2ccccc2)cc1	none
O=C(Nc1ccc(Cl)cc1)Nc1nnc(-c2ccncc2)s1	none (no result: EWS-Fli block, FGF22 binding)
Cc1ccc(CSc2nccc(-c3c(C)nc4ccccn34)n2)cc1	EWS-Fli block 56
Cc1cccc(N2CCN(C(=O)c3c(-c4ccccc4Cl)noc3C)CC2)c1C	EWS-Fli block 53 (no result: PGC1a acetyl inh)
C[C@H](CO)N1C[C@H](C)[C@H](CN(C)S(=O)(=O)c2ccc3c(c2)OCCCO3)OCc2cn(nn2)CCCC1=O	none (no result: Env fusion inh)
Cc1ccc(S(=O)(=O)Nc2ccc3c(c2)CC(=O)N([C@H](C)CO)C[C@H](C)[C@H](CN(C)C(=O)Nc2ccccc2)O3)cc1	none (no result: FN deposit inh)
CCc1nc(NC(=O)NS(=O)(=O)c2ccccc2C(=O)OC)nc(OC)n1	FGF22 binding 42.9 (no result: PGC1a acetyl inh)
O=C(NCCCc1ccccc1)c1ccc(-n2cncn2)c([N+](=O)[O-])c1	none (no result: FN deposit inh)
CCC(=O)N[C@H]1CC[C@H](CC(=O)NCC2CCCCC2)O[C@@H]1CO	none (no result: FN deposit inh)
C[C@@H]1CN([C@@H](C)CO)C(=O)c2cc(NC(=O)Nc3cccc4ccccc34)ccc2O[C@@H](C)CCCCO[C@@H]1CN(C)S(=O)(=O)c1cn(C)cn1	none (no result: FN deposit inh)
C=CCn1c(C)cc(C(=O)Cn2ncc(Cl)c(Cl)c2=O)c1C	PGC1a acetyl inh inconclusive, EWS-Fli block 55.4 (no result: Env fusion inh)
Cc1ccc(S(=O)(=O)Nc2cccc3c2O[C@@H](CN(C)C(=O)NC(C)C)[C@@H](C)CN([C@@H](C)CO)C3=O)cc1	none (no result: FN deposit inh, Env fusion inh)
CCCCOc1ccc(/C=C/C(=O)OCC(=O)N2CC(=O)Nc3ccccc32)cc1OCC	Env fusion inh 61.2 (no result: PGC1a acetyl inh)
COc1ccc(CCCc2n[nH]c(=S)o2)cc1C	FGF22 binding 43
CCC(=O)N(CC)c1nc(-c2ccc(OC)cc2)cs1	PGC1a acetyl inh 47.8 (no result: EWS-Fli block, FGF22 binding)
COc1cccc(-c2nc(-c3ccccn3)no2)c1	PAX8 inh HTS 70 (no result: PGC1a acetyl inh, EWS-Fli block, FGF22 binding)
O=C(c1ccccc1)N1CCCC(c2nc3c(nnn3Cc3ccccc3)c(=O)[nH]2)C1 (centres undefined)	none (no result: EWS-Fli block, FGF22 binding, PAX8 inh HTS)
CCN1[C@@H]2Cn3c(ccc(-c4ccncc4)c3=O)[C@H]1[C@@H](C(=O)NCc1ccccc1)[C@@H]2CO	none (no result: PGC1a acetyl inh, FN deposit inh, Env fusion inh)
O=C(CSc1nc2ccsc2c(=O)n1Cc1ccccc1)NCc1ccco1	none (no result: EWS-Fli block, FGF22 binding, PAX8 inh HTS)
C[C@H]1CCCCO[C@H](CN(C)C(=O)Nc2ccc(F)cc2)[C@@H](C)CN([C@@H](C)CO)C(=O)c2cc(NC(=O)C3CCCCC3)ccc2O1	none (no result: FN deposit inh)
C[C@@H]1CN([C@@H](C)CO)C(=O)c2ccccc2-c2ccccc2CO[C@H]1CN(C)S(=O)(=O)c1ccc(F)cc1	none (no result: PAX8 inh HTS, Env fusion inh)
O=C(/C=C/c1ccccc1)NCC(=O)N/N=C/c1ccccc1[N+](=O)[O-]	FGF22 binding 43.5 (no result: PGC1a acetyl inh)
CCCc1c(C(=O)N/N=C(\C)c2ccc(CC(C)C)cc2)nnn1-c1nonc1N	FGF22 binding 44
Cc1ccc2c(c1)[C@H]1[C@H](CO2)[C@H](c2ccccc2)[C@]2(C)C(=O)N(Cc3ccc(F)cc3)CC(=O)N12	Env fusion inh 62
CN1CCN(C(=O)C[C@H]2C[C@H]3c4cc(NC(=O)NC5CCCCC5)ccc4O[C@H]3[C@H](CO)O2)CC1	none

Screening data from PubChem.
